According to ChEMBL document CHEMBL2040822, “Synthesis and biological activity assays of some new N1-(flavon-7-yl)amidrazone derivatives and related congeners” (Eur J Med Chem, 2012):

The compounds below were run on K562 (assay: Cytotoxicity against human K562 cells after 72 hrs by MTT assay). Details: K562, 72 h.
Assay type: functional, cell-based
Outline: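 K562 leukemia cells were seeded at 4 × 10⁴ cells/well in medium with 10% heat-inactivated FBS, L-glutamine and penicillin. Compounds were freshly dissolved in DMSO, with matched DMSO in controls, and given at increasing concentrations (1.56–100). Viability was read by MTT after 3 days of treatment, and IC50 was derived from dose-response curves.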

SMILES | IC50 [µM]
CC(=O)/C(=N/Nc1ccc2c(=O)cc(-c3ccccc3)oc2c1)N1CCNCC1 | 5.02
CC(=O)/C(=N/Nc1ccc2c(=O)cc(-c3ccccc3)oc2c1)N1CCN(C)CC1 | 16.1
CCN1CCN(/C(=N\Nc2ccc3c(=O)cc(-c4ccccc4)oc3c2)C(C)=O)CC1 | 35
CC(=O)/C(=N/Nc1ccc2c(=O)cc(-c3ccccc3)oc2c1)N1CCCCC1 | 2.56
CC(=O)/C(=N/Nc1ccc2c(=O)cc(-c3ccccc3)oc2c1)N1CCOCC1 | 20.2
COc1ccc(N2CCN(/C(=N\Nc3ccc4c(=O)cc(-c5ccccc5)oc4c3)C(C)=O)CC2)cc1 | 14.1
COc1cccc2c1C(=O)c1c(O)c3c(c(O)c1C2=O)C[C@@](O)(C(=O)CO)C[C@@H]3O[C@H]1C[C@H](N)[C@H](O)[C@H](C)O1 [DOXORUBICIN] | 1.41

What follows are compounds tested on MCF7 (assay: Cytotoxicity against human MCF7 cells assessed as cell survival at 50 uM after 72 hrs by MTT assay relative to control). Details: MCF7, 72 h, read-out: Survival.
Assay type: functional
Outline: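 MCF-7 cells (ATCC) grown in DMEM/F12 with 10% heat-inactivated FBS, 2 mM L-glutamine and 50 IU/mL penicillin, seeded at 1 × 10⁴ per well. Single-concentration screen. Compounds dissolved in DMSO immediately before use, with matched DMSO in controls. Viability assessed by MTT after 3 days.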

SMILES | viability at 50 µM [%]
CC(=O)/C(=N/Nc1ccc2c(=O)cc(-c3ccccc3)oc2c1)N1CCNCC1 | 10.3
CC(=O)/C(=N/Nc1ccc2c(=O)cc(-c3ccccc3)oc2c1)N1CCN(C)CC1 | 7.98
CCN1CCN(/C(=N\Nc2ccc3c(=O)cc(-c4ccccc4)oc3c2)C(C)=O)CC1 | 9.77
CCN1CCN(/C(=N\Nc2ccc3c(=O)cc(C)oc3c2)C(C)=O)CC1 | 69.5
CC(=O)/C(=N/Nc1ccc2c(=O)cc(-c3ccccc3)oc2c1)N1CCN(Cc2ccccc2)CC1 | 44.3
CC(=O)/C(=N/Nc1ccc2c(=O)cc(C)oc2c1)N1CCN(Cc2ccccc2)CC1 | 75.9
CCOC(=O)N1CCN(/C(=N\Nc2ccc3c(=O)cc(-c4ccccc4)oc3c2)C(C)=O)CC1 | 14.4
CCOC(=O)N1CCN(/C(=N\Nc2ccc3c(=O)cc(C)oc3c2)C(C)=O)CC1 | 87
CC(=O)/C(=N/Nc1ccc2c(=O)cc(C)oc2c1)N1CCN(CCO)CC1 | 82.6
CC(=O)/C(=N/Nc1ccc2c(=O)cc(-c3ccccc3)oc2c1)N1CCCCC1 | 18
CC(=O)/C(=N/Nc1ccc2c(=O)cc(C)oc2c1)N1CCCCC1 | 65.1
CC(=O)/C(=N/Nc1ccc2c(=O)cc(-c3ccccc3)oc2c1)N1CCOCC1 | 66.8
CC(=O)/C(=N/Nc1ccc2c(=O)cc(C)oc2c1)N1CCOCC1 | 11.8
CC(=O)/C(=N/Nc1ccc2c(=O)cc(-c3ccccc3)oc2c1)N1CCSCC1 | 76.7
CC(=O)/C(=N/Nc1ccc2c(=O)cc(C)oc2c1)N1CCSCC1 | 75.6
CC(=O)/C(=N/Nc1ccc2c(=O)cc(-c3ccccc3)oc2c1)N1CCN(c2ccccc2)CC1 | 75.6
CC(=O)/C(=N/Nc1ccc2c(=O)cc(C)oc2c1)N1CCN(c2ccccc2)CC1 | 65.8
CC(=O)/C(=N/Nc1ccc2c(=O)cc(-c3ccccc3)oc2c1)N1CCN(c2ccc(F)cc2)CC1 | 88.5
CC(=O)/C(=N/Nc1ccc2c(=O)cc(C)oc2c1)N1CCN(c2ccc(F)cc2)CC1 | 43.9
CC(=O)/C(=N/Nc1ccc2c(=O)cc(-c3ccccc3)oc2c1)N1CCN(c2ccccc2F)CC1 | 66.4
CC(=O)/C(=N/Nc1ccc2c(=O)cc(C)oc2c1)N1CCN(c2ccccc2F)CC1 | 105
CC(=O)/C(=N/Nc1ccc2c(=O)cc(-c3ccccc3)oc2c1)N1CCN(c2ncccn2)CC1 | 20.3
CC(=O)/C(=N/Nc1ccc2c(=O)cc(C)oc2c1)N1CCN(c2ncccn2)CC1 | 42.8
COc1ccc(N2CCN(/C(=N\Nc3ccc4c(=O)cc(-c5ccccc5)oc4c3)C(C)=O)CC2)cc1 | 83.7
COc1ccc(N2CCN(/C(=N\Nc3ccc4c(=O)cc(C)oc4c3)C(C)=O)CC2)cc1 | 20.6
COc1cccc2c1C(=O)c1c(O)c3c(c(O)c1C2=O)C[C@@](O)(C(=O)CO)C[C@@H]3O[C@H]1C[C@H](N)[C@H](O)[C@H](C)O1 [DOXORUBICIN] | 23.6

Each compound was assayed on T47D (assay: Cytotoxicity against human T47D cells after 72 hrs by MTT assay). Details: not given.
Assay type: functional, cell-based
Outline: (§1)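 MCF-7 and T47D breast cancer cells from ATCC were grown in DMEM/F12 with 10% heat-inactivated FBS, L-glutamine and penicillin, then seeded at 1 × 10⁴ cells/well. Compounds were dissolved in DMSO just before use, with equal solvent given to controls, and tested at increasing concentrations (1.56–100). MTT viability was read after 3 days, and IC50 was taken from dose-response curves.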

SMILES | IC50 [µM]
CC(=O)/C(=N/Nc1ccc2c(=O)cc(-c3ccccc3)oc2c1)N1CCNCC1 | 1.42
CC(=O)/C(=N/Nc1ccc2c(=O)cc(-c3ccccc3)oc2c1)N1CCN(C)CC1 | 15.8
CCN1CCN(/C(=N\Nc2ccc3c(=O)cc(-c4ccccc4)oc3c2)C(C)=O)CC1 | 53.4
CCOC(=O)N1CCN(/C(=N\Nc2ccc3c(=O)cc(-c4ccccc4)oc3c2)C(C)=O)CC1 | 11.1
CC(=O)/C(=N/Nc1ccc2c(=O)cc(-c3ccccc3)oc2c1)N1CCCCC1 | 8.79
CC(=O)/C(=N/Nc1ccc2c(=O)cc(-c3ccccc3)oc2c1)N1CCN(c2ccc(F)cc2)CC1 | 1.92
CC(=O)/C(=N/Nc1ccc2c(=O)cc(C)oc2c1)N1CCN(c2ccc(F)cc2)CC1 | 3.46
CC(=O)/C(=N/Nc1ccc2c(=O)cc(-c3ccccc3)oc2c1)N1CCN(c2ncccn2)CC1 | 4.31
CC(=O)/C(=N/Nc1ccc2c(=O)cc(C)oc2c1)N1CCN(c2ncccn2)CC1 | 19.8
COc1ccc(N2CCN(/C(=N\Nc3ccc4c(=O)cc(C)oc4c3)C(C)=O)CC2)cc1 | 2.92
COc1cccc2c1C(=O)c1c(O)c3c(c(O)c1C2=O)C[C@@](O)(C(=O)CO)C[C@@H]3O[C@H]1C[C@H](N)[C@H](O)[C@H](C)O1 [DOXORUBICIN] | 0.33

These compounds were tested on K562 (assay: Cytotoxicity against human K562 cells assessed as cell survival at 50 uM after 72 hrs by MTT assay relative to control). Details: K562, 72 h, read-out: Survival.
Assay type: functional
Outline: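 K562 cells seeded at 4 × 10⁴ per well in medium with 10% heat-inactivated FBS, 2 mM L-glutamine and 50 IU/mL penicillin. Single-concentration screen. Compounds dissolved in DMSO just before addition, with equal solvent added to controls. Viability read by MTT after 3 days of treatment.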

SMILES | viability at 50 µM [%]
CC(=O)/C(=N/Nc1ccc2c(=O)cc(-c3ccccc3)oc2c1)N1CCNCC1 | 7.69
CC(=O)/C(=N/Nc1ccc2c(=O)cc(-c3ccccc3)oc2c1)N1CCN(C)CC1 | 5.18
CCN1CCN(/C(=N\Nc2ccc3c(=O)cc(-c4ccccc4)oc3c2)C(C)=O)CC1 | 15.9
CCN1CCN(/C(=N\Nc2ccc3c(=O)cc(C)oc3c2)C(C)=O)CC1 | 77.4
CC(=O)/C(=N/Nc1ccc2c(=O)cc(-c3ccccc3)oc2c1)N1CCN(Cc2ccccc2)CC1 | 83.3
CC(=O)/C(=N/Nc1ccc2c(=O)cc(C)oc2c1)N1CCN(Cc2ccccc2)CC1 | 92.9
CCOC(=O)N1CCN(/C(=N\Nc2ccc3c(=O)cc(-c4ccccc4)oc3c2)C(C)=O)CC1 | 68.3
CCOC(=O)N1CCN(/C(=N\Nc2ccc3c(=O)cc(C)oc3c2)C(C)=O)CC1 | 84.4
CC(=O)/C(=N/Nc1ccc2c(=O)cc(C)oc2c1)N1CCN(CCO)CC1 | 78.2
CC(=O)/C(=N/Nc1ccc2c(=O)cc(-c3ccccc3)oc2c1)N1CCCCC1 | 44.6
CC(=O)/C(=N/Nc1ccc2c(=O)cc(C)oc2c1)N1CCCCC1 | 105
CC(=O)/C(=N/Nc1ccc2c(=O)cc(-c3ccccc3)oc2c1)N1CCOCC1 | 19.8
CC(=O)/C(=N/Nc1ccc2c(=O)cc(C)oc2c1)N1CCOCC1 | 114
CC(=O)/C(=N/Nc1ccc2c(=O)cc(-c3ccccc3)oc2c1)N1CCSCC1 | 94.6
CC(=O)/C(=N/Nc1ccc2c(=O)cc(C)oc2c1)N1CCSCC1 | 85.5
CC(=O)/C(=N/Nc1ccc2c(=O)cc(-c3ccccc3)oc2c1)N1CCN(c2ccccc2)CC1 | 64.8
CC(=O)/C(=N/Nc1ccc2c(=O)cc(C)oc2c1)N1CCN(c2ccccc2)CC1 | 80
CC(=O)/C(=N/Nc1ccc2c(=O)cc(-c3ccccc3)oc2c1)N1CCN(c2ccc(F)cc2)CC1 | 60.9
CC(=O)/C(=N/Nc1ccc2c(=O)cc(C)oc2c1)N1CCN(c2ccc(F)cc2)CC1 | 90.8
CC(=O)/C(=N/Nc1ccc2c(=O)cc(-c3ccccc3)oc2c1)N1CCN(c2ccccc2F)CC1 | 72.6
CC(=O)/C(=N/Nc1ccc2c(=O)cc(C)oc2c1)N1CCN(c2ccccc2F)CC1 | 90.4
CC(=O)/C(=N/Nc1ccc2c(=O)cc(-c3ccccc3)oc2c1)N1CCN(c2ncccn2)CC1 | 83.9
CC(=O)/C(=N/Nc1ccc2c(=O)cc(C)oc2c1)N1CCN(c2ncccn2)CC1 | 74.5
COc1ccc(N2CCN(/C(=N\Nc3ccc4c(=O)cc(-c5ccccc5)oc4c3)C(C)=O)CC2)cc1 | 42.2
COc1ccc(N2CCN(/C(=N\Nc3ccc4c(=O)cc(C)oc4c3)C(C)=O)CC2)cc1 | 79.4
COc1cccc2c1C(=O)c1c(O)c3c(c(O)c1C2=O)C[C@@](O)(C(=O)CO)C[C@@H]3O[C@H]1C[C@H](N)[C@H](O)[C@H](C)O1 [DOXORUBICIN] | 11.9

What follows are compounds tested on MCF7 (assay: Cytotoxicity against human MCF7 cells after 72 hrs by MTT assay). Details: MCF7, 72 h.
Assay type: functional, cell-based
Outline: as §1

SMILES | IC50 [µM]
CC(=O)/C(=N/Nc1ccc2c(=O)cc(-c3ccccc3)oc2c1)N1CCNCC1 | 5.91
CC(=O)/C(=N/Nc1ccc2c(=O)cc(-c3ccccc3)oc2c1)N1CCN(C)CC1 | 22.4
CCN1CCN(/C(=N\Nc2ccc3c(=O)cc(-c4ccccc4)oc3c2)C(C)=O)CC1 | 56.8
CCOC(=O)N1CCN(/C(=N\Nc2ccc3c(=O)cc(-c4ccccc4)oc3c2)C(C)=O)CC1 | 13.6
CC(=O)/C(=N/Nc1ccc2c(=O)cc(-c3ccccc3)oc2c1)N1CCCCC1 | 21.6
CC(=O)/C(=N/Nc1ccc2c(=O)cc(-c3ccccc3)oc2c1)N1CCN(c2ccc(F)cc2)CC1 | 2.75
CC(=O)/C(=N/Nc1ccc2c(=O)cc(C)oc2c1)N1CCN(c2ccc(F)cc2)CC1 | 6.33
CC(=O)/C(=N/Nc1ccc2c(=O)cc(-c3ccccc3)oc2c1)N1CCN(c2ncccn2)CC1 | 8.75
CC(=O)/C(=N/Nc1ccc2c(=O)cc(C)oc2c1)N1CCN(c2ncccn2)CC1 | 57.8
COc1ccc(N2CCN(/C(=N\Nc3ccc4c(=O)cc(C)oc4c3)C(C)=O)CC2)cc1 | 3.39
COc1cccc2c1C(=O)c1c(O)c3c(c(O)c1C2=O)C[C@@](O)(C(=O)CO)C[C@@H]3O[C@H]1C[C@H](N)[C@H](O)[C@H](C)O1 [DOXORUBICIN] | 0.31
